# ChEMBL document CHEMBL5661969, “Preclinical evaluation of a potent novel DNA-dependent protein kinase inhibitor NU7441” (Cancer Res, 2006)
# Columns and labels:
# [1] = Cytotoxicity against Chinese hamster DNA-PK deficient V3 cells assessed as cell survival at 0.5 umol/L measured after 16 hrs by crystal violet staining based assay relative to control; format: toxicity, Cricetulus griseus; details: dose 0.5 µmol/L, read-out: Activity
# Procedure, shortened: (§1)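 Exponentially growing cells exposed 16 h to agent (0.5 or 1.0 μmol/L), with or without etoposide or doxorubicin, at 0.5% DMSO final; controls get DMSO alone. Cells are then trypsinized, reseeded at 100–100,000 per dish in drug-free medium and grown 10–14 days. Colonies stained with crystal violet and counted automatically.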
# [2] = Cytotoxicity against Chinese hamster DNA-PK deficient V3 cells assessed as reduction in cell survival at 0.5 umol/L measured after 16 hrs in presence of etoposide by crystal violet staining based assay; format: toxicity, Cricetulus griseus; details: v3, 16 h, 0.5 µM, dose 0.5 µmol/L; procedure, shortened: as §1
# [3] = AUCinfinity in BALB/c mouse at 10 mg/kg, ip by HPLC analysis; format: ADME, organism-based; details: in vivo
# Procedure, shortened: (§2)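 Female BALB/c mice dosed 5 mg/kg i.v. in 10% DMSO/10% cyclodextrin in saline, or 10 mg/kg i.p. or orally at 1 mg/mL in 40% PEG400/saline. Plasma taken at 5, 10, 15, 30, 60, 90, 120, 180, 240 and 360 min, three mice per time. Acetonitrile precipitation, C18 HPLC with UV detection at 329 nm against a plasma standard curve. Parameters derived from mean concentrations.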
# [4] = Growth inhibition of human LoVo cells at 1 umol/L measured after 5 days by crystal violet staining based assay relative to control; format: toxicity, cell-based; details: dose 1 µmol/L, time 5 day, read-out: GI
# Procedure, shortened: (§3)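 LoVo and SW620 cells in 96-well plates under 5-day continuous exposure to agent, and growth measured relative to control.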
# LoVo [5] = test: Cell cycle arrest in human LoVo cells assessed as increase in G1-phase cell population at 1 umol/L measured after 1 hr by propidium iodide staining based flow cytometry relative to control; format: toxicity; details: 1 µM, dose 1 µmol/L
# Procedure, shortened: (§4)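 Asynchronous SW620 or LoVo cells, seeded 24 h earlier, given control or 1 μmol/L agent medium for 1 h before ionizing radiation, etoposide or doxorubicin, then incubated a further 16 h. Cells fixed in 70% ethanol, stained with propidium iodide (400 μg/mL) plus RNase (1 mg/mL), and analysed by 488 nm flow cytometry.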
# [6] = Toxicity in human SW620 cell xenografted athymic nude CD1 mouse assessed as maximum body weight loss at 10 mg/kg, ip administered 5 times daily for 5 days relative to control; format: organism-based, SW-620; details: in vivo, 120 h, time 5 day
# Procedure, shortened: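 CD-1 nude mice carry palpable s.c. SW620 xenografts (~5×5 mm, 8-10 days), five per group. Treated i.p. daily for 5 days with saline, agent in 40% PEG 400/saline, etoposide phosphate 11.35 mg/kg (equal to 10 mg/kg etoposide), or both, agent given immediately before etoposide phosphate. Read-outs are median relative tumour volume, time to 4× volume (growth delay) and body weight.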
# [7] = AUClast in BALB/c mouse at 10 mg/kg, po by HPLC analysis; format: ADME, organism-based; details: in vivo; procedure, shortened: as §2
# [8] = Ratio of drug level in tumor to plasma of human SW620 cell xenografted athymic nude CD1 mouse at 10 mg/kg, ip measured after 90 mins by HPLC analysis; format: ADME, organism-based; details: tumor and plasma
# Procedure, shortened: (§5)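 Female CD-1 nu/nu mice bearing s.c. flank SW620 tumours (1×10^7 cells, ~650 mm³ at 10–14 days) given 10 mg/kg i.p. Tissues snap frozen, homogenised 1:3 in PBS. Acetonitrile precipitation, C18 HPLC with acetate pH 5/acetonitrile 75:25 mobile phase, UV 329 nm; tissue levels by method of addition. Tissue/plasma ratio, mean of three mice per time.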
# [9] = Ratio of drug level in kidney to plasma of human SW620 cell xenografted athymic nude CD1 mouse at 10 mg/kg, ip measured after 30 mins by HPLC analysis; format: ADME, organism-based; details: kidney and plasma; procedure, shortened: as §5
# [10] = Growth inhibition of human SW620 cells at 1 umol/L measured after 5 days by crystal violet staining based assay relative to control; format: toxicity, cell-based, SW-620; details: dose 1 µmol/L, time 5 day, read-out: GI; procedure, shortened: as §3
# [11] = Ratio of drug level in spleen to plasma of human SW620 cell xenografted athymic nude CD1 mouse at 10 mg/kg, ip measured after 240 mins by HPLC analysis; format: ADME, organism-based; procedure, shortened: as §5
# SW-620 = test: Cell cycle arrest in human SW620 cells assessed as increase in G1-phase cell population at 1 umol/L measured after 16 hrs by propidium iodide staining based flow cytometry relative to control; details: sw-620, 16 h, 1 µM
# [12] = Clearance in BALB/c mouse at 10 mg/kg, ip by HPLC analysis; format: ADME, organism-based; details: in vivo; procedure, shortened: as §2
# LoVo [13] = test: Cell cycle arrest in human LoVo cells assessed as reduction in S-phase cell population at 1 umol/L measured after 1 hr by propidium iodide staining based flow cytometry relative to control; format: toxicity; set-up: scale not given: the % may be the effect or the level left; details: 1 µM, dose 1 µmol/L; procedure, shortened: as §4
# [14] = Ratio of drug level in spleen to plasma of human SW620 cell xenografted athymic nude CD1 mouse at 10 mg/kg, ip measured after 90 mins by HPLC analysis; format: ADME, organism-based; procedure, shortened: as §5
# [15] = Oral bioavailability in BALB/c mouse at 10 mg/kg by HPLC analysis; format: ADME, organism-based; details: in vivo; procedure, shortened: as §2
# [16] = Inhibition of DNA-PK in Chinese hamster DNA-PK proficient V3-YAC cells assessed as potentiation of etoposide-induced cytotoxicity by measuring fold change in etoposide LD90 at 0.5 umol/L measured after 16 hrs by crystal violet staining based assay relative to etoposide alone; set-up: species or system Cricetulus griseus; details: dose 0.5 µmol/L, condition cancer
# Procedure, shortened: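 V3-YAC Chinese hamster ovary cells (human DNA-PKcs YAC, kept in 500 μg/mL G-418), RPMI 1640/10% FBS. Cells reseeded drug-free, colonies crystal violet stained after 10–14 days; LD90 ratio without/with inhibitor (DMR90).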
# [17] = Ratio of drug level in kidney to plasma of human SW620 cell xenografted athymic nude CD1 mouse at 10 mg/kg, ip measured after 60 mins by HPLC analysis; format: ADME, organism-based; procedure, shortened: as §5
# [18] = target: DNA-dependent protein kinase catalytic subunit (Homo sapiens, UniProt P78527); details: LoVo, dose 1.0 µmol/L, time 17.0 hrs
# [19] = Tmax in BALB/c mouse at 10 mg/kg, po by HPLC analysis; format: ADME, organism-based; details: in vivo; procedure, shortened: as §2
# [20] = Tmax in BALB/c mouse at 5 mg/kg, iv by HPLC analysis; format: ADME, organism-based; details: in vivo; procedure, shortened: as §2
# [21] = Ratio of drug level in kidney to plasma of human SW620 cell xenografted athymic nude CD1 mouse at 10 mg/kg, ip measured after 240 mins by HPLC analysis; format: ADME, organism-based; procedure, shortened: as §5
# [22] = Inhibition of DNA-PK in Chinese hamster DNA-PK proficient V3-YAC cells assessed as potentiation of ionizing radiation-induced cytotoxicity by measuring radiation LD90 at 0.5 umol/L preincubated for 1 hr followed by gamma-irradiation and measured after 16 hrs by crystal violet staining based assay; set-up: species or system Cricetulus griseus; details: dose 0.5 µmol/L; time 17 hrs; condition cancer
# Procedure, shortened: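 Clonogenic assay in V3/V3-YAC cells. Cells were then reseeded in drug-free medium, and crystal violet colonies were counted after 10–14 days. LD90 is the radiation dose killing 90%. DMR90 is LD90 without inhibitor divided by LD90 with inhibitor.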
# [23] = Bioavailability in BALB/c mouse at 10 mg/kg, ip by HPLC analysis; format: ADME, organism-based; details: in vivo; procedure, shortened: as §2
# Chain of DNA-dependent protein kinase catalytic subunit (P78527 whole entry): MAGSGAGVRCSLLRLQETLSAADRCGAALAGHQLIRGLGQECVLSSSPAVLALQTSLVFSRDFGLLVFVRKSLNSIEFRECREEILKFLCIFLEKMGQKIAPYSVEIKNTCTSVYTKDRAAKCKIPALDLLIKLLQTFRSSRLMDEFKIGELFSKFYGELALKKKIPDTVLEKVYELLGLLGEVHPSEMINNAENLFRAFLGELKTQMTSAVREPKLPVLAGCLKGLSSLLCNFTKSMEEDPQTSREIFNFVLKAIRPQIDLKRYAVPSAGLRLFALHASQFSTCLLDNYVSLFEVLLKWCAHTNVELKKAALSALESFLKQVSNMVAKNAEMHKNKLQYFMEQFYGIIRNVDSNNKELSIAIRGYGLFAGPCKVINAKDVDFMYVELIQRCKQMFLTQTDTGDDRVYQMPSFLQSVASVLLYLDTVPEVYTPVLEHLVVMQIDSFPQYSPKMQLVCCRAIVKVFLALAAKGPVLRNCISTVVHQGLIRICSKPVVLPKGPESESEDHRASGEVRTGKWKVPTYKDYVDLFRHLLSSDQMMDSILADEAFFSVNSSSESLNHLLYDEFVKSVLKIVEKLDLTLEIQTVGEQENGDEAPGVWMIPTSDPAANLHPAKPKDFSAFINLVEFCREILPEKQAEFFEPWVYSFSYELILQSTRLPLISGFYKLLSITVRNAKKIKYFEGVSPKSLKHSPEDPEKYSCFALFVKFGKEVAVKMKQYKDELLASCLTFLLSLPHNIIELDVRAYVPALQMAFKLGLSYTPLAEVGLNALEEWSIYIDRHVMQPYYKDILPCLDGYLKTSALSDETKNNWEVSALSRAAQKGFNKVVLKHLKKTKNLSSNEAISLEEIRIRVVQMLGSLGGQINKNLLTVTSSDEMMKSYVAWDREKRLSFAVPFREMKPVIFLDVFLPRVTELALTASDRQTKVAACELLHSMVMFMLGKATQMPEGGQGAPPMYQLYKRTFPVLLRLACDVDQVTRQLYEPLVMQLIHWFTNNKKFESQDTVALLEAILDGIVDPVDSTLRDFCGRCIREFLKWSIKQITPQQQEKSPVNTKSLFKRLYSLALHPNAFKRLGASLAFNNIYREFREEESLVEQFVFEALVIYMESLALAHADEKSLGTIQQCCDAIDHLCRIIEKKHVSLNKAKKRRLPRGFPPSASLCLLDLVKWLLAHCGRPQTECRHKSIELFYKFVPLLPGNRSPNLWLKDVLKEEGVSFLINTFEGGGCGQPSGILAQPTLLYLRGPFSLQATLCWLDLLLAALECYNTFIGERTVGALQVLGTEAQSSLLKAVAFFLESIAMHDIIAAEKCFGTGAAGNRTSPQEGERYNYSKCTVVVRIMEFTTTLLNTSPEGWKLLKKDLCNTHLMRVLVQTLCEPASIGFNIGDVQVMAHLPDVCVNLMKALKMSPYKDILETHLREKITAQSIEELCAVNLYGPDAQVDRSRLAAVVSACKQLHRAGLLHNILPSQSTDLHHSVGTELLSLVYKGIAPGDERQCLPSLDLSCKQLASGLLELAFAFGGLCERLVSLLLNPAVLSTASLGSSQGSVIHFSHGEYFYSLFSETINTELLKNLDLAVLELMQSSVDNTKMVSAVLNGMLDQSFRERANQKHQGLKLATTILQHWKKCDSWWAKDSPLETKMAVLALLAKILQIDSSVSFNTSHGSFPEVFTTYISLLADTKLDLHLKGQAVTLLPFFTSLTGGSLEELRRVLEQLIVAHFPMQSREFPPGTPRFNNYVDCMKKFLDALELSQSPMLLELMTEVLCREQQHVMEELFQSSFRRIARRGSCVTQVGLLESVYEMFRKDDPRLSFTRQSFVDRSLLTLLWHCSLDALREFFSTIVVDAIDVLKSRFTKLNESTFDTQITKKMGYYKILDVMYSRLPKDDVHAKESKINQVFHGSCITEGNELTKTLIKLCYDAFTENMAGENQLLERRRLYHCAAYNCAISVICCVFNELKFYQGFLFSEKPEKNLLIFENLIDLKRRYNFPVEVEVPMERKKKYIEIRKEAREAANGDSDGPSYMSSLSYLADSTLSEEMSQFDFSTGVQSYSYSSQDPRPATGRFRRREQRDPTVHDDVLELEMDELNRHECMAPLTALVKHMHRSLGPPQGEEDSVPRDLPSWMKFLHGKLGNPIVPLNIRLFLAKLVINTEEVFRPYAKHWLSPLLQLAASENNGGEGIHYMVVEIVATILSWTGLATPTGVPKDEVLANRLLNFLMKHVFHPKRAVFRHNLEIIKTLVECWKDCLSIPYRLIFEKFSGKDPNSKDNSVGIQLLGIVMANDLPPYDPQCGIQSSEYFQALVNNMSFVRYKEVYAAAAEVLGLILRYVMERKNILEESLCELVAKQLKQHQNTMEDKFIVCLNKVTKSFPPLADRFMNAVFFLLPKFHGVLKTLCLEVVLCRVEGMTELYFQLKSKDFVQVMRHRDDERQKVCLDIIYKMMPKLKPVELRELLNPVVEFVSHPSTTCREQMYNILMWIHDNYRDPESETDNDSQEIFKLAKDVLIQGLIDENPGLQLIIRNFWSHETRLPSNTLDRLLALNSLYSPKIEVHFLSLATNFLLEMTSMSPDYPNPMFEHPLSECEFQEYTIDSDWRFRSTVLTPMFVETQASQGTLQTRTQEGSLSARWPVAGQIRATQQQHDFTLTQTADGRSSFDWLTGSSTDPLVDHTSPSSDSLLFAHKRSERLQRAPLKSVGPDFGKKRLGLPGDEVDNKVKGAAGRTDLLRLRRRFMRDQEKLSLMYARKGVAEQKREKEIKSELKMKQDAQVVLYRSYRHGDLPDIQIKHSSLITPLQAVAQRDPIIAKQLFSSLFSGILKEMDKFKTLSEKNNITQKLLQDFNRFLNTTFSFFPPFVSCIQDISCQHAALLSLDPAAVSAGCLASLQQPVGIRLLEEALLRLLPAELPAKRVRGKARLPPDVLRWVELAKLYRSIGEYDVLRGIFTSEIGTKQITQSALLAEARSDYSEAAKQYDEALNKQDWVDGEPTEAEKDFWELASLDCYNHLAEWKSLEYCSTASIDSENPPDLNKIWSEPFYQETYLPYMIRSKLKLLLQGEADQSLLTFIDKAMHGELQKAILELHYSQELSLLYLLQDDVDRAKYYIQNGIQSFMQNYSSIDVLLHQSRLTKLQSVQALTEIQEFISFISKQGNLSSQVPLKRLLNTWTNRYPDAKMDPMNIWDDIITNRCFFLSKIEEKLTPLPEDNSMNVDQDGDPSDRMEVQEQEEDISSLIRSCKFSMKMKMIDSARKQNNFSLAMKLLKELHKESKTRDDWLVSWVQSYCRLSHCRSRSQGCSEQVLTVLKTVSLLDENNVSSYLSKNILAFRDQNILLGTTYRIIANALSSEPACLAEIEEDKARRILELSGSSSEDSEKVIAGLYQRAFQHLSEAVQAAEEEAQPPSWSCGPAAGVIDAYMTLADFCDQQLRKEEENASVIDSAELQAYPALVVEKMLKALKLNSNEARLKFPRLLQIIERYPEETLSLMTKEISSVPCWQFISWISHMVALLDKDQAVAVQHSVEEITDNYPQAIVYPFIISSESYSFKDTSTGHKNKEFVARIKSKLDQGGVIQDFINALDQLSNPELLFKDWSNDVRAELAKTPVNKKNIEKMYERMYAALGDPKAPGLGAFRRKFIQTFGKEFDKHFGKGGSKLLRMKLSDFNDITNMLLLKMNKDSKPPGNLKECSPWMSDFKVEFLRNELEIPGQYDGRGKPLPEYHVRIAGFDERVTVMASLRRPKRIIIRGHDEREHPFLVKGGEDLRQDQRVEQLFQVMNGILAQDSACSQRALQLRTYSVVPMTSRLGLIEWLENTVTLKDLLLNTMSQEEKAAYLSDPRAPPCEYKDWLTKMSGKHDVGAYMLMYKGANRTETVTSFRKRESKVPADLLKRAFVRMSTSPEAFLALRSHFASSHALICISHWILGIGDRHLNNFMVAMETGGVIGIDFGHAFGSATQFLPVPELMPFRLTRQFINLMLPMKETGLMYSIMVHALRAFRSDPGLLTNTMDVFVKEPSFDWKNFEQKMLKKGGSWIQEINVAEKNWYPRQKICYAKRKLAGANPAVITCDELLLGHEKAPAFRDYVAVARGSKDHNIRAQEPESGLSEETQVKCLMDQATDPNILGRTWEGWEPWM
smiles,measurement,setting,value
O=c1cc(N2CCOCC2)oc2c(-c3cccc4c3sc3ccccc34)cccc12,"viability at 16 h, 0.5 µM",[1],94%
same,Activity,[2],Toxic
same,AUC(0-inf),[3],2530 ng·h/mL
same,"inhibition at 120 h, 1 µM",[4],78%
same,Activity,LoVo [5],54%
same,Activity,[6],12%
same,AUC(0-t),[7],817 ng·h/mL
same,Kp at 1.5 h,[8],1.5
same,Kp at 0.5 h,[9],3.4
same,"inhibition at 120 h, 1 µM",[10],8%
same,Kp at 4 h,[11],19
same,Activity,SW-620,15%
same,CL/F,[12],66 mL/min/kg
same,Activity,LoVo [13],72%
same,Kp at 1.5 h,[14],8.7
same,bioavailability,[15],33%
same,fold change (FC),[16],2.3
same,Kp at 1 h,[17],3.6
same,LD90,[18],1 Gy
same,Tmax,[19],30 min
same,Tmax,[20],5 min
same,Kp at 4 h,[21],1
same,LD90,[22],2.8 Gy
same,bioavailability,[23],100%
